Results taken from ChEMBL document CHEMBL4184148 (Bioorg Med Chem Lett, 2017).

Experiments:
[1] = target: Mitogen-activated protein kinase kinase kinase 10 (Homo sapiens) (UniProt Q02779); assay: Binding affinity to wild-type human partial length MLK2 (V52 to W380 residues) expressed in Escherichia coli BL21 at 1 uM by Kinomescan method relative to control
[2] = target: Angiopoietin-1 receptor (Homo sapiens) (UniProt Q02763); assay: Binding affinity to wild-type human partial length TIE2 (N804 to T1112 residues) expressed in Escherichia coli BL21 at 1 uM by Kinomescan method relative to control
Sequence of Angiopoietin-1 receptor (Homo sapiens) (Q02763 whole entry, the tested form may be a part): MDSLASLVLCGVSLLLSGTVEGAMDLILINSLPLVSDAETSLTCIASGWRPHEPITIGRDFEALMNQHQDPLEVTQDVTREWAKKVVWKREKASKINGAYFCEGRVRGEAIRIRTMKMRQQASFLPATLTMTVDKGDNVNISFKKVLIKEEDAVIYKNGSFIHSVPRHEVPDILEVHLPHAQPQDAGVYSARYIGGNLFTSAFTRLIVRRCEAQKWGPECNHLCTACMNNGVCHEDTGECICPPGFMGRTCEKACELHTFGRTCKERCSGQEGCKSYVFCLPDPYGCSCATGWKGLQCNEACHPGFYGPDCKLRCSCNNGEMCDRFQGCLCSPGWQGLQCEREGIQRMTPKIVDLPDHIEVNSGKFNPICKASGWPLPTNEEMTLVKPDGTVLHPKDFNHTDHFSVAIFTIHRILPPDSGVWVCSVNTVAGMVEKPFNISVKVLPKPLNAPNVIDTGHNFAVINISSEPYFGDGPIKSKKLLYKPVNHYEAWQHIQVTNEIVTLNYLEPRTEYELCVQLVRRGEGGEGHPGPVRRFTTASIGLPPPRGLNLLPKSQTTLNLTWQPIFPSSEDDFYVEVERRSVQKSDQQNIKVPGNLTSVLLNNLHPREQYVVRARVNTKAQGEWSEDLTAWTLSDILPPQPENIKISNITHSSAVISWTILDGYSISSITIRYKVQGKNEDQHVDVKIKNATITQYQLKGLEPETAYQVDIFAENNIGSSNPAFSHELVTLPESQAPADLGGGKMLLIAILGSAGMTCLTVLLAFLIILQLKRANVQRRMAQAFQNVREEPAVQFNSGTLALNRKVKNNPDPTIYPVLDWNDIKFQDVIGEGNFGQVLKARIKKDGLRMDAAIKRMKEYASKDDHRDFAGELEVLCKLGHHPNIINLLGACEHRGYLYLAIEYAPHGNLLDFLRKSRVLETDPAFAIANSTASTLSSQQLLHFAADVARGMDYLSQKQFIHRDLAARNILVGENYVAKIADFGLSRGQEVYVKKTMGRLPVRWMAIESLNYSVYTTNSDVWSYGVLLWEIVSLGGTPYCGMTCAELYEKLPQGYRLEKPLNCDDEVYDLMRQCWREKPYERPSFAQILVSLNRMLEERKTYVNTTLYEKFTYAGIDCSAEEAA

[3] = test system: Mast/stem cell growth factor receptor Kit (Homo sapiens), P10721 [V559D,T670I]; assay: Binding affinity to human partial length KIT V559D/T670I double mutant (Y545 to D952 residues) expressed in Escherichia coli BL21 at 1 uM by Kinomescan method relative to control
Sequence of Mast/stem cell growth factor receptor Kit (Homo sapiens), P10721 [V559D,T670I] (P10721 whole entry V559D/T670I, the tested form may be a part): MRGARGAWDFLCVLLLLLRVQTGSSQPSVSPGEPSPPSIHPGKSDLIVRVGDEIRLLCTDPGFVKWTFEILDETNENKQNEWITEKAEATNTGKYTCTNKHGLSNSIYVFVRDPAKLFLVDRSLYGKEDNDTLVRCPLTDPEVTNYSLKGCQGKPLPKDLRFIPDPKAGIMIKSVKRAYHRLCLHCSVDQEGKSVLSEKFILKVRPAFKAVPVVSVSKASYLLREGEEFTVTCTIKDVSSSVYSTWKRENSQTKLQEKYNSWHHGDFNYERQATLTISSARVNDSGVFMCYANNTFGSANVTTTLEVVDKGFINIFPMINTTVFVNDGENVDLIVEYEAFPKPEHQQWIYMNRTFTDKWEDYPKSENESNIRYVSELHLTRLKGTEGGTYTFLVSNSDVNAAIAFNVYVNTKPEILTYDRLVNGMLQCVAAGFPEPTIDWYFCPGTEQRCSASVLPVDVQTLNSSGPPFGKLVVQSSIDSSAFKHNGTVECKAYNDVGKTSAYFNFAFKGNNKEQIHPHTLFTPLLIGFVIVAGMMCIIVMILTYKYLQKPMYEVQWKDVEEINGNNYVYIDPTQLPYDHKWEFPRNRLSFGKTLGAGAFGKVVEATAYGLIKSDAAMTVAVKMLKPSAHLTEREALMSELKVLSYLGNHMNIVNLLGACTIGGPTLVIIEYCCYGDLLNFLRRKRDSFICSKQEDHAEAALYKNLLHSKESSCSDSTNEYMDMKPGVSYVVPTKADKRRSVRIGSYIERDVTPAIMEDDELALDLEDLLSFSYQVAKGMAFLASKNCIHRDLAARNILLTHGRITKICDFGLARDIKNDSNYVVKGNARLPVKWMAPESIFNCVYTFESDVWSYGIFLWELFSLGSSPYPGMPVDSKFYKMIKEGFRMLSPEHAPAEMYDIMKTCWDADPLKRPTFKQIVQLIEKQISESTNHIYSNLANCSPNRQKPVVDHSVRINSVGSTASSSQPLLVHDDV

[4] = target: Dual specificity tyrosine-phosphorylation-regulated kinase 1B (Homo sapiens) (UniProt Q9Y463); assay: Binding affinity to wild-type human full length DYRK1B (M1 to S629 residues) expressed in Escherichia coli BL21 at 1 uM by Kinomescan method relative to control
Procedure, shortened: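 Run as one kinome-wide competition binding panel with each compound at a single fixed concentration. Results were plotted as a kinome-wide selectivity map.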

[5] = target: Epidermal growth factor receptor (Homo sapiens) (UniProt P00533); assay: Binding affinity to human partial length EGFR S752-I759del mutant expressed in Escherichia coli BL21 at 1 uM by Kinomescan method relative to control
[6] = target: Interleukin-1 receptor-associated kinase 1 (Homo sapiens) (UniProt P51617); assay: Binding affinity to wild-type human partial length IRAK1 (R194 to S712 residues) expressed in HEK293 cells at 1 uM by Kinomescan method relative to control; format: cell-based
Sequence of Interleukin-1 receptor-associated kinase 1 (Homo sapiens) (P51617 whole entry, looked up, the tested form may be a part): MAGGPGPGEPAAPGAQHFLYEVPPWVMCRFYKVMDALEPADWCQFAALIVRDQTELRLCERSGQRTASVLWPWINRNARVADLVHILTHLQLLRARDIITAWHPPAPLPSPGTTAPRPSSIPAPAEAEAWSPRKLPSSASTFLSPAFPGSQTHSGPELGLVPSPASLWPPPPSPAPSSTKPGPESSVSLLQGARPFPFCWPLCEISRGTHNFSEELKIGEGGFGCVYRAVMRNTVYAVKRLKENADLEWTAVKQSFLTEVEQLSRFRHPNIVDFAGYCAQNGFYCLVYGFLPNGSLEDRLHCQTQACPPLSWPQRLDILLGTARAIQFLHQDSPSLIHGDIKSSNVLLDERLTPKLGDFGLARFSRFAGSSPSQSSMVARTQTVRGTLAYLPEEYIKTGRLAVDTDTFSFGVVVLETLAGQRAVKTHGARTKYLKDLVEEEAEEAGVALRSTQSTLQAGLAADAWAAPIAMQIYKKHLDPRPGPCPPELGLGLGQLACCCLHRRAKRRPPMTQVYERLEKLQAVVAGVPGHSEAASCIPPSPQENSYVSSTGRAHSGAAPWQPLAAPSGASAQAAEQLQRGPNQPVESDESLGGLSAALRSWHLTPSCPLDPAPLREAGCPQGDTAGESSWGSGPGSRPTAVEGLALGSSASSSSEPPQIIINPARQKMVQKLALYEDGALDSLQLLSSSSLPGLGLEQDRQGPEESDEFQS

[7] = target: Dual specificity tyrosine-phosphorylation-regulated kinase 1A (Homo sapiens) (UniProt Q13627); assay: Binding affinity to wild-type human partial length DYRK1A (H129 to S509 residues) expressed in HEK293 cells at 1 uM by Kinomescan method relative to control; format: cell-based
[8] = target: Tyrosine-protein kinase SYK (Homo sapiens) (UniProt P43405); assay: Binding affinity to wild-type human partial length SYK (D354 to N635 residues) expressed in Escherichia coli BL21 at 1 uM by Kinomescan method relative to control
[9] = test system: Tyrosine-protein kinase ABL1 (Homo sapiens), P00519 [H396P]; assay: Binding affinity to human phosphorylated ABL1 H396P mutant (S229 to K512 residues) expressed in HEK293 cells at 1 uM by Kinomescan method relative to control; format: cell-based
[10] = test system: Tyrosine-protein kinase ABL1 (Homo sapiens), P00519 [T315I]; assay: Binding affinity to human phosphorylated ABL1 T315I mutant (S229 to K512 residues) expressed in HEK293 cells at 1 uM by Kinomescan method relative to control; format: cell-based
[11] = target: Microtubule-associated serine/threonine-protein kinase 1 (Homo sapiens) (UniProt Q9Y2H9); assay: Binding affinity to wild-type human partial length MAST1 (S346 to V730 residues) expressed in HEK293 cells at 1 uM by Kinomescan method relative to control; format: cell-based
[12] = target: Insulin-like growth factor 1 receptor (Homo sapiens) (UniProt P08069); assay: Binding affinity to wild-type human partial length IGF1R (L972 to D1294 residues) expressed in Escherichia coli BL21 at 1 uM by Kinomescan method relative to control
[13] = target: Ephrin type-B receptor 3 (Homo sapiens) (UniProt P54753); assay: Binding affinity to wild-type human partial length EPHB3 (Q599 to T928 residues) expressed in Escherichia coli BL21 at 1 uM by Kinomescan method relative to control
Sequence of Ephrin type-B receptor 3 (Homo sapiens) (P54753 whole entry, the tested form may be a part): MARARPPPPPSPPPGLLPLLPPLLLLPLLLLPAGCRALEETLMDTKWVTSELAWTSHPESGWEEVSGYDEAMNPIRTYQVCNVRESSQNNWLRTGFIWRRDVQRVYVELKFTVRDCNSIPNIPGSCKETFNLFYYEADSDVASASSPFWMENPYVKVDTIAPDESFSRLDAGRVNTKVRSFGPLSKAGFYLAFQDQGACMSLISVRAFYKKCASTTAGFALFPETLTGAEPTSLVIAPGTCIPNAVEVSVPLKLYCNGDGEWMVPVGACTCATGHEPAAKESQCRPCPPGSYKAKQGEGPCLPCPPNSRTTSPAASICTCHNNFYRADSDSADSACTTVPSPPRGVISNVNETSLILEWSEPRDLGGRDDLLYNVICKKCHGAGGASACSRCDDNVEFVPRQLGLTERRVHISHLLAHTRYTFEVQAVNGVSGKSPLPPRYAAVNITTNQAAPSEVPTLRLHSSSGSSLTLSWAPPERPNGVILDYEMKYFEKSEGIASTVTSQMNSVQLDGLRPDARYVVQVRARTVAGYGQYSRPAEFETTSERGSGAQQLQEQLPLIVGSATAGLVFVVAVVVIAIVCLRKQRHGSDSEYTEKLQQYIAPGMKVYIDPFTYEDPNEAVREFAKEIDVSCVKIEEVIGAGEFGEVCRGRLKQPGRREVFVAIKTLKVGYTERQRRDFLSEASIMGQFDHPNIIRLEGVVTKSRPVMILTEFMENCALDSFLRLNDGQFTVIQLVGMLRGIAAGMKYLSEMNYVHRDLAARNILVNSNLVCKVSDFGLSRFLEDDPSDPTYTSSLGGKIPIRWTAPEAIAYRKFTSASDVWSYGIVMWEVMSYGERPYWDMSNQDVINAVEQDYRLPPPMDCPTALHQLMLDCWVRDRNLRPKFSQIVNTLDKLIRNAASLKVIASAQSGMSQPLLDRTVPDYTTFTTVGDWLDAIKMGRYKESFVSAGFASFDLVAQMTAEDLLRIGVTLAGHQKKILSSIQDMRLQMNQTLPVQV

[14] = target: Activin receptor type-1 (Homo sapiens) (UniProt Q04771); assay: Binding affinity to wild-type human ACVR1 (C188 to C509 residues) expressed in Escherichia coli BL21 at 1 uM by Kinomescan method relative to control
[15] = target: SRSF protein kinase 3 (Homo sapiens) (UniProt Q9UPE1); assay: Binding affinity to wild-type human partial length SRPK3 (P41 to P567 residues) expressed in Escherichia coli BL21 at 1 uM by Kinomescan method relative to control
[16] = target: Tyrosine-protein kinase receptor TYRO3 (Homo sapiens) (UniProt Q06418); assay: Binding affinity to wild-type human partial length TYRO3 (S497 to T814 residues) expressed in Escherichia coli BL21 at 1 uM by Kinomescan method relative to control
[17] = target: Serine/threonine-protein kinase Sgk2 (Homo sapiens) (UniProt Q9HBY8); assay: Binding affinity to wild-type human partial length SGK2 (L54 to C427 residues) expressed in HEK293 cells at 1 uM by Kinomescan method relative to control; format: cell-based
Sequence of Serine/threonine-protein kinase Sgk2 (Homo sapiens) (Q9HBY8 whole entry, the tested form may be a part): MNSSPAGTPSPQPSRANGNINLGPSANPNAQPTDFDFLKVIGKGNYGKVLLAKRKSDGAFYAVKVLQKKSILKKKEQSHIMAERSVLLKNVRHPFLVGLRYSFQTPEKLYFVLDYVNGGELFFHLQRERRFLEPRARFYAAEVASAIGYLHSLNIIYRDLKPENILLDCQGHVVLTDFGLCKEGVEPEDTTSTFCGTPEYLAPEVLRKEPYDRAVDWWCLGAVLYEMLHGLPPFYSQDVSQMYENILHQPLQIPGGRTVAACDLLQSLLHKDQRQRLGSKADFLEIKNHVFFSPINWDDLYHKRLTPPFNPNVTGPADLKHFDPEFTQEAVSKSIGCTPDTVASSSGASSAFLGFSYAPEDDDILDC

[18] = target: Receptor-interacting serine/threonine-protein kinase 4 (Homo sapiens) (UniProt P57078); assay: Binding affinity to wild-type human partial length RIPK4 (M1 to V303 residues) expressed in HEK293 cells at 1 uM by Kinomescan method relative to control; format: cell-based
[19] = target: Proto-oncogene tyrosine-protein kinase receptor Ret (Homo sapiens) (UniProt P07949); assay: Binding affinity to wild-type human partial length RET (E713 to D1014 residues) expressed in Escherichia coli BL21 at 1 uM by Kinomescan method relative to control
[20] = target: Calcium/calmodulin-dependent protein kinase kinase 1 (Homo sapiens) (UniProt Q8N5S9); assay: Binding affinity to wild-type human partial length CAMKK1 (R65 to E414 residues) expressed in Escherichia coli BL21 at 1 uM by Kinomescan method relative to control
[21] = target: Serine/threonine-protein kinase DCLK2 (Homo sapiens) (UniProt Q8N568); assay: Binding affinity to wild-type human partial length DCAMKL2 (K273 to V664 residues) expressed in Escherichia coli BL21 at 1 uM by Kinomescan method relative to control
[22] = target: Cyclin-dependent kinase-like 2 (Homo sapiens) (UniProt Q92772); assay: Binding affinity to wild-type human partial length CDKL2 (M1 to D327 residues) expressed in Escherichia coli BL21 at 1 uM by Kinomescan method relative to control
[23] = target: NUAK family SNF1-like kinase 2 (Homo sapiens) (UniProt Q9H093); assay: Binding affinity to wild-type human partial length SNARK (P22 to A333 residues) expressed in HEK293 cells at 1 uM by Kinomescan method relative to control; format: cell-based
Sequence of NUAK family SNF1-like kinase 2 (Homo sapiens) (Q9H093 whole entry, the tested form may be a part): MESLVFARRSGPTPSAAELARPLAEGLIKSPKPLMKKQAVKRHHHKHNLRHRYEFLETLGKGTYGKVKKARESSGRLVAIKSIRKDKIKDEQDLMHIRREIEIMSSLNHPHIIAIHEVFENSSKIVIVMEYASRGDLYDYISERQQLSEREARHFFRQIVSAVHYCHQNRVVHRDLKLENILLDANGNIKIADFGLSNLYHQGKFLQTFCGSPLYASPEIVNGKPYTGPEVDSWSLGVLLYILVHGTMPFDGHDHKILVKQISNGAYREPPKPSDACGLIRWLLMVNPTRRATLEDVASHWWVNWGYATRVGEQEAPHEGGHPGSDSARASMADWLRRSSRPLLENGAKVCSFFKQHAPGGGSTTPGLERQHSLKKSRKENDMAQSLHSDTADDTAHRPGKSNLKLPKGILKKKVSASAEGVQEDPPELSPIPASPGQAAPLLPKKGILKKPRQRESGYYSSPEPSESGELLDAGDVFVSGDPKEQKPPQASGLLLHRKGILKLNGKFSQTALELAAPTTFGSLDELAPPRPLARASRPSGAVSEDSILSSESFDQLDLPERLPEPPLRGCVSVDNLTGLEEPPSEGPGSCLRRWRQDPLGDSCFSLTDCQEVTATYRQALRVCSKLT

[24] = target: Serine/threonine-protein kinase TAO3 (Homo sapiens) (UniProt Q9H2K8); assay: Binding affinity to wild-type human partial length TAOK3 (M1 to T316 residues) expressed in HEK293 cells at 1 uM by Kinomescan method relative to control; format: cell-based
[25] = target: Serine/threonine-protein kinase WNK1 (Homo sapiens) (UniProt Q9H4A3); assay: Binding affinity to wild-type human partial length WNK1 (Q194 to A490 residues) expressed in HEK293 cells at 1 uM by Kinomescan method relative to control; format: cell-based

SMILES | Activity [1] [%] | Activity [2] [%] | Activity [3] [%] | Activity [4] [%] | Activity [5] [%] | Activity [6] [%] | Activity [7] [%] | Activity [8] [%] | Activity [9] [%] | Activity [10] [%] | Activity [11] [%] | Activity [12] [%] | Activity [13] [%] | Activity [14] [%] | Activity [15] [%] | Activity [16] [%] | Activity [17] [%] | Activity [18] [%] | Activity [19] [%] | Activity [20] [%] | further results
CCC(=O)Nc1ccc(C(=O)Nc2ccc(Nc3ncc4c(n3)N(C)c3ccc(C)cc3C(=O)N4C)cc2)cc1 | 74 | 54 | 97 | 100 | 90 | 90 | 73 | 87 | 64 | 100 | 80 | 84 | 88 | 80 | 100 | 91 | 70 | 86 | 88 | 100 | Activity [21]: 81%; Activity [22]: 100%; Activity [23]: 65%; Activity [24]: 92%; Activity [25]: 100%
C=CC(=O)Nc1ccc(C(=O)Nc2ccc(Nc3ncc4c(n3)N(C)c3ccc(C)cc3C(=O)N4C)cc2)cc1 | 82 | 88 | 100 | 90 | 96 | 95 | 96 | 74 | 91 | 99 | 90 | 100 | 89 | 93 | 100 | 92 | 100 | 91 | 86 | 100 | Activity [21]: 78%; Activity [22]: 86%; Activity [23]: 93%; Activity [24]: 95%; Activity [25]: 100%
